# Results reported in paper PMC10751876 (Current research in chemical biology, 2023).
# Experiments:
# hBRD4 [1] = target: T1, hBRD4 (Homo sapiens, UniProt O60885); assay: SPR binding to hBRD4; settings: for Rmax: hBRD4, SPR fit, (locked) = as printed
# TbBdf2 [2] = target: T2, TbBdf2 (Trypanosoma brucei brucei, UniProt Q38AM1); assay: SPR binding to TbBdf2; design: species or system T. brucei; settings: for Rmax: SPR fit, (locked) = as printed; for Kd: read-out: SPR KD, duplicate, standard error
# T2 sequence (Q38AM1 9-123): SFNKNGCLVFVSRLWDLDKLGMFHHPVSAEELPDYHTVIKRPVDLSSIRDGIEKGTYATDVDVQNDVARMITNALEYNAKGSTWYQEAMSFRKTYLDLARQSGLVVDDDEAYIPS
# Summary of the method: (§1)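 Purified His6-tagged bromodomain protein was labelled with DBCO-PEG4-NHS ester (3-fold molar excess, 2 h, room temperature), quenched with ethanolamine, and coupled to an azide chip at pH 4.0 (~6000 RU). Run in duplicate, standard error.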
# TbBdf3 [3] = target: T3, TbBdf3 (Trypanosoma brucei brucei, UniProt Q383S2); assay: SPR binding to TbBdf3; design: species or system T. brucei; settings: for Rmax: TbBdf3, SPR fit, (locked) = as printed
# T3 sequence (Q383S2 1-221): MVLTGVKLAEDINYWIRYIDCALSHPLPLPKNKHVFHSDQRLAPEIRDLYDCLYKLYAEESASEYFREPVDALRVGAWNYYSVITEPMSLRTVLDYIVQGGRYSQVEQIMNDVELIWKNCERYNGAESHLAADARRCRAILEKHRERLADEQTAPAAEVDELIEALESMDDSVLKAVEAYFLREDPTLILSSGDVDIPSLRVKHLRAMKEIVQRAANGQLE
# Summary of the method: as §1
# hBRD4 [4] = target: T1, hBRD4; assay: ITC binding to hBRD4
# TbBdf2 [5] = target: T2, TbBdf2; assay: ITC binding to TbBdf2; design: species or system T. brucei; settings: 15 °C; n set to 1.0; single experiment, error of the fit
# Summary of the method: (§2)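 ITC at 15 °C. His6-tagged bromodomain protein was dialysed against 20 mM HEPES pH 7.5, 150 mM NaCl, 0.5 mM TCEP, 1% DMSO. Typically 2.0 mM protein was injected in 2–3 μL increments into 200 μM ligand in the cell. Baseline-corrected isotherms were fitted. Each titration was run at least twice; reported values come from single experiments with fit error.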
# TbBdf3 [6] = target: T3, TbBdf3; assay: ITC binding to TbBdf3; design: species or system T. brucei
# Summary of the method: as §2
# [7] = system: EP1/GFP reporter parasites; assay: EP1/GFP reporter flow cytometry in bloodstream parasites; format: cell-based, T. brucei; settings: for EP1/GFP mean fluorescence intensity: 3 days
# Summary of the method: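 Bloodstream Lister 427 L224 T. brucei (VSG3/BES7-NeoR, VSG2/BES1-PuroR) carrying an EP1/GFP reporter construct, grown in HMI-9 at 37 °C, 5% CO2. Parasites were treated 2 or 3 days, with DMSO as vehicle control. GFP mean fluorescence intensity was read by flow cytometry. Three biological replicates, SD shown; two-tailed unpaired t-test against DMSO.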
# [8] = system: bloodstream T. brucei parasites; assay: Growth inhibition of bloodstream parasites; format: cell-based; settings: Trypanosoma brucei, 48 h, read-out: GEC50 growth inhibition
# Summary of the method: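 Lister 427 L224 bloodstream parasites were plated at 10,000 cells/ml in HMI-9 across a compound concentration series and grown 48 h at 37 °C, 5% CO2. Cells were then stained with 5 μM Sytox Orange for 15 min at 37 °C and counted by fixed-volume flow cytometry in a live/Sytox-negative gate. Dose-response metrics came from growth-rate-inhibition analysis (GRMetric).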
# T. brucei parasites = assay: Percent of live cells by forward and side scatter gating; format: cell-based; settings: flow cytometry live gate
# Summary of the method: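 Lister 427 L224 bloodstream parasites were cultured in HMI-9 at 37 °C, 5% CO2 and treated 48 h or 72 h at set concentrations, with DMSO controls. Viability is the percentage of cells falling in a live gate set on forward and side scatter by flow cytometry.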
# [9] = system: bloodstream T. brucei parasites (procyclin protein); assay: Procyclin surface protein expression, anti-EP1 flow cytometry; format: cell-based; settings: negative control, 3 days
# [10] = Solubility at ITC ligand concentration; format: physicochemical; settings: at 200 μM, ITC assay
Structure (SMILES),Kd (hBRD4 [1]),Rmax (hBRD4 [1]),Rmax (TbBdf2 [2]),Kd (TbBdf2 [2]),Kd (TbBdf3 [3]),SPR binding to TbBdf3 (TbBdf3 [3]),Rmax (TbBdf3 [3]),Kd (hBRD4 [4]),"TbBdf2, ITC KD (TbBdf2 [5])",Kd (TbBdf3 [6]),EP1/GFP mean fluorescence intensity ([7]; 5 μM),EC50 [8],percentage of live cells compared to DMSO controls (T. brucei parasites),fold change in EP1/GFP mean fluorescence intensity compared to DMSO ([7]; 20 μM),procyclin surface expression [9],solubility [10],"hBRD4, ITC KD (hBRD4 [4]; 15 °C, n set to 1.0, single experiment, error of the fit)",EP1/GFP mean fluorescence intensity ([7]; 20 μM)
"COc1cc2c(N[C@H](C)c3ccccn3)c(C(=O)NCCCCCCN)cnc2cc1-c1c(C)noc1C [AP-08-188, N-(6-Aminohexyl)-7-(3,5-dimethylisoxazol-4-yl)-6-methoxy-4-((R)-1-(pyridin-2-yl)ethylamino)quinoline-3-carboxamide]",0.29 ± 0.17 µM,135 ± 27 RU,85 ± 35 RU,45 ± 31 µM,30 ± 21 µM,weak binding,143 ± 51 RU,0.68 ± 0.15 µM,No binding,87 ± 21 µM,highest,1.74 ± 0.044 µM,significantly lower,,,,,
"NCCCCCCNC(=O)c1ccccc1.O=C(O)C(F)(F)F [AP-08-190, N-(6-aminohexyl)benzamide 2,2,2-trifluoroacetate]",,,,,,,,,,,,,,1.2 fold,Neither DMSO nor the control compound AP-08-190 increased procyclin surface expression,,,
"COc1cc2c(cc1-c1ccc(C(=O)NCCCCCCCCNC(=O)OC(C)(C)C)cc1)ncc1[nH]c(=O)n([C@H](C)c3ccccn3)c12 [AP-09-008, (R)-tert-Butyl 8-(4-(8-methoxy-2-oxo-1-(1-(pyridin-2-yl)ethyl)-2,3-dihydro-1H-imidazo[4,5-c]quinolin-7-yl)benzamido)octylcarbamate]",6.1 ± 3.6 µM,14.2 ± 1.8 RU,27.1 ± 1.2 RU,1.68 ± 0.34 µM,1.43 ± 0.32 µM,,36.9 ± 1.9 RU,,,,strong increase,1.27 ± 0.046 µM,significantly lower,,,insolubility,,
"COCCOCCOCCOC(=O)c1ccc(-c2cc3ncc4[nH]c(=O)n([C@H](C)c5ccccn5)c4c3cc2OC)cc1 [AP-09-191, (R)-2-(2-(2-Methoxyethoxy)ethoxy)ethyl 4-(8-methoxy-2-oxo-1-(1-(pyridin-2-yl)ethyl)-2,3-dihydro-1H-imidazo[4,5-c]quinolin-7-yl)benzoate]",60 ± 26 µM,200 (locked) RU,200 (locked) RU,44 ± 31 µM,56 ± 31 µM,,200 (locked) RU,,,22 ± 11 µM,,,,,,,No binding,increased mean fluorescence intensity of GFP
